For one test, the system named is Brevibacillus brevis. The experiment in a line: Antibacterial activity against Bacillus brevis ATTC 9999 at 10 mg/ml after 24 to 72 hrs by agar diffusion method. In kind it is functional, organism-based. The gist of the method: (§1)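 Bacterial plates: nutrient broth (8 g/l) with 1.5% agar, seeded at 45 °C with spores or vegetative cells to 10^6 cfu/ml. Compounds were dissolved in methanol at 10 mg/ml and applied to 6 mm paper discs, which were dried and laid on the plates. Inhibition zone diameter (mm) and type (complete or incomplete) were scored after 24–72 h.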
On the technique in general: In agar diffusion tests the substance spreads into inoculated agar from a disc or well.

The test system of test [1] is Enterobacter cloacae subsp. dissolvens. The experiment in a line: Antibacterial activity against Enterobacter dissolvens ATCC 222 at 10 mg/ml after 24 to 72 hrs by agar diffusion method. The class given is functional, organism-based. The method, boiled down:
as §1

The subject of another test is Botrytis cinerea. The experiment in a line: Antifungal activity against Botrytis cinerea FSU 883 at 10 mg/ml after 24 to 72 hrs by agar diffusion method. The class given is functional, organism-based. The gist of the method: (§2)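 Fungal plates: malt extract/yeast extract (HA) medium with 1.5% agar, seeded at 45 °C with spores or yeast cells to 10^5 cfu/ml. Compounds in methanol at 10 mg/ml were loaded onto 6 mm paper discs and dried before placement. Inhibition zone diameter (mm) and complete or incomplete inhibition were recorded after 24–72 h.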

A further test deals with NIH3T3. The experiment in a line: Cytotoxicity against mouse NIH/3T3 cells after 96 hrs by sulforhodamine-B colorimetric assay. The class given is cell-based. The conditions noted are these: NIH3T3, 96 h. The gist of the method:
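Exponentially growing mouse embryonic fibroblasts were seeded and treated 24 h later with serial dilutions for 96 h; DMSO or DMF stayed at or below 0.5%. Cells were fixed with 10% TCA at 4 °C, stained with 0.4% SRB for about 20 min, washed with 1% acetic acid, solubilised in Tris base, and read at 570 nm. Survival is relative to untreated controls. IC50 was obtained by linear interpolation across the 50% line; three independent experiments.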
On the technique in general: Sulforhodamine B stains cellular protein and so reports cell mass.

In the next test the test system is Bacillus subtilis. In words: Antibacterial activity against Bacillus subtilis ATTC 6633 at 10 mg/ml after 24 to 72 hrs by agar diffusion method. In kind it is functional, organism-based. The gist of the method: as §1
Another test concerns Micrococcus luteus. In words: Antibacterial activity against Micrococcus luteus ATCC 381 at 10 mg/ml after 24 to 72 hrs by agar diffusion method. In kind it is functional, organism-based. The gist of the method:
as §1

Another test concerns Eremothecium coryli. In words: Antifungal activity against Nematospora coryli ATCC 10647 at 10 mg/ml after 24 to 72 hrs by agar diffusion method. In kind it is functional, organism-based. The gist of the method: as §2
For the next test, the system named is Penicillium chrysogenum. In words: Antifungal activity against Penicillium notatum FSU 2721 at 10 mg/ml after 24 to 72 hrs by agar diffusion method. In kind it is functional, organism-based. The gist of the method: as §2
The subject of the next test is Rhizomucor miehei. In words: Antifungal activity against Mucor miehei FSU 769 at 10 mg/ml after 24 to 72 hrs by agar diffusion method. In kind it is functional, organism-based. The gist of the method:
as §2

Test [2] has as its system Colletotrichum graminicola. In words: Antifungal activity against Colletotrichum graminicola M2 at 10 mg/ml after 24 to 72 hrs by agar diffusion method. The class given is functional, organism-based. The method, boiled down: as §2

What is called IC50 is the concentration that gives 50% inhibition. A lower IC50 goes with higher potency.

Activity calls are given as the source filed them. The rule behind the calls is not given here.

As for `Oc1ccc(/C=C/c2cc(O)c(F)c(O)c2)cc1`, in the test with Brevibacillus brevis, the outcome was Active. The outcome (in test [1]; in the test with Botrytis cinerea) was inactive. For the same molecule, in the test with NIH3T3, the IC50 was more than 30 µM.
On to `Oc1ccc(O)c(/C=C/c2ccc(O)c(O)c2)c1`, for which, in test [1], the result was inactive. In the test on NIH3T3, this molecule displayed an IC50 of more than 30 µM.
For `COc1ccc(/C=C/c2ccc(O)cc2)c(OC)c1`, in the test on Brevibacillus brevis, the result was Active. The outcome (in test [1]; in the test on Botrytis cinerea) was inactive. The molecule further returned an IC50 in the test on NIH3T3 of 8.2 µM.
For `Oc1ccc(/C=C/c2cc(O)ccc2O)cc1`, the result in the test with Brevibacillus brevis was Active. Also, the result (in test [1]; in the test on Botrytis cinerea) was inactive. Moreover, the IC50 in the test with NIH3T3 was 9.6 µM.
In the case of `COc1cc(/C=C/c2ccc(O)cc2)cc(OC)c1F`, the result in the test on Brevibacillus brevis was Active. Further, the outcome (in [1]; with Botrytis cinerea) was inactive. Besides, the IC50 in the test with NIH3T3 turned out to be 11.5 µM.
Consider `Oc1ccc(O)c(/C=C/c2ccccc2O)c1`, for which the outcome in the test with Brevibacillus brevis, in the test on Bacillus subtilis and in the test with Micrococcus luteus was Active. Further, the outcome in test [1] was inactive. The molecule also came in with an IC50 with NIH3T3 of 12.4 µM.
For `COc1cc(F)c(/C=C/c2cc(O)ccc2O)cc1O`, the result in the test on Brevibacillus brevis, in the test on Bacillus subtilis and in the test on Micrococcus luteus was Active. In addition, the result in test [1] was inactive. This molecule also came in with an IC50 with NIH3T3 of 21.1 µM.
`COc1cc(/C=C/c2cccc(O)c2)cc(OC)c1`: the outcome in the test with Brevibacillus brevis, with Bacillus subtilis and in the test on Micrococcus luteus was Active. In addition, the result in [1] was inactive. In the test on NIH3T3, the IC50 is more than 30 µM.
For the molecule `CN(C)[C@@H]1C(O)=C(C(N)=O)C(=O)[C@@]2(O)C(O)=C3C(=O)c4c(O)cccc4[C@@](C)(O)[C@H]3C[C@@H]12`, the outcome in the test on Brevibacillus brevis was Active.
Consider `Oc1ccc(/C=C/c2cc(O)cc(O)c2)cc1` [RESVERATROL], for which the outcome (in the test with Brevibacillus brevis; in test [1]; with Botrytis cinerea) was inactive. For the same molecule, the result in the test on Micrococcus luteus was Active. In addition, the IC50 in the test with NIH3T3 was more than 30 µM.
For `Oc1cccc(/C=C/c2cc(O)cc(O)c2)c1`, the result in the test on Brevibacillus brevis, with Bacillus subtilis and with Micrococcus luteus was Active. The outcome in test [1] was inactive. The molecule also showed an IC50 in the test with NIH3T3 of more than 30 µM.
For `COc1cc(/C=C/c2cccc(O)c2)cc(OC)c1F`, the result with Brevibacillus brevis, in the test with Bacillus subtilis and in the test on Micrococcus luteus was Active. Further, in test [1], the outcome was inactive. Inhibition in the test on NIH3T3 was half-maximal at 11.8 µM (IC50).
Consider `COc1cc(/C=C/c2ccccc2O)cc(OC)c1F`, for which the outcome with Brevibacillus brevis, with Bacillus subtilis and in the test on Micrococcus luteus was Active. In test [1], the result was inactive. In the test on NIH3T3, this molecule registered an IC50 of 14.8 µM.
On to `COc1cc(/C=C/c2ccc(OC)c(O)c2)cc(OC)c1`, for which, in the test on NIH3T3, it took 0.2 µM to reach half-maximal inhibition (IC50). This counts as sub-micromolar.
For the molecule `COc1cc(/C=C/c2ccc(O)cc2)cc(OC)c1` [PTEROSTILBENE], in the test with Brevibacillus brevis, the result was Active. In addition, the outcome (in test [1]; in the test on Botrytis cinerea) was inactive. The molecule further showed an IC50 with NIH3T3 of 12.2 µM.
Consider `Oc1ccccc1/C=C/c1cc(F)c(F)c(F)c1`, for which the outcome in the test on Brevibacillus brevis, with Bacillus subtilis, with Micrococcus luteus, in the test with Eremothecium coryli, in the test with Penicillium chrysogenum and in the test with Rhizomucor miehei was Active. In addition, the outcome (in [2]; with Botrytis cinerea) was Active. The result in test [1] was inactive. Moreover, in the test with NIH3T3, the IC50 was more than 30 µM.
For `COc1ccc(/C=C/c2ccccc2O)c(OC)c1`, the result in the test on Brevibacillus brevis, with Bacillus subtilis and in the test on Micrococcus luteus was Active. Further, the outcome in test [1] was inactive. The molecule also yielded an IC50 in the test with NIH3T3 of more than 30 µM.
For `COc1ccc(OC)c(/C=C/c2ccc(O)cc2)c1`, in the test on Brevibacillus brevis, the result was Active. Moreover, the outcome (in test [1]; with Botrytis cinerea) was inactive. This molecule also returned an IC50 in the test with NIH3T3 of 7.4 µM.
Regarding `COc1ccc(/C=C/c2cc(O)ccc2O)cc1O`, the outcome in test [1] was inactive. Further, in the test on NIH3T3, the IC50 is more than 30 µM.
For `Oc1ccc(/C=C/c2cc(F)c(F)c(F)c2)cc1`, the outcome in the test on Brevibacillus brevis and in the test on Eremothecium coryli was Active. The outcome (in [1]; with Botrytis cinerea) was inactive. In the test with NIH3T3, the IC50 worked out at 6.9 µM.
In the case of `COc1ccc(/C=C/c2cccc(O)c2)c(OC)c1`, the result with Brevibacillus brevis, in the test on Bacillus subtilis and in the test on Micrococcus luteus was Active. In addition, the outcome in test [1] was inactive. Also, in the test on NIH3T3, half-maximal inhibition (IC50) was put at 19.6 µM.
For `Oc1cccc(/C=C/c2cc(F)c(F)c(F)c2)c1`, the outcome with Brevibacillus brevis, in the test with Bacillus subtilis, in the test on Micrococcus luteus and in the test with Rhizomucor miehei was Active. The result in test [1] was inactive. In the test with NIH3T3, the IC50 is more than 30 µM.
Turning to `COc1ccc(/C=C/c2ccc(OC)c(O)c2)c(OC)c1`, inhibition in the test with NIH3T3 was half-maximal at 2.1 µM (IC50).
As to `COc1ccc(OC)c(/C=C/c2cccc(O)c2)c1`, the outcome in the test on Brevibacillus brevis, with Bacillus subtilis and with Micrococcus luteus was Active. In test [1], the outcome was inactive. Besides, inhibition in the test with NIH3T3 was half-maximal at 25.8 µM (IC50).
For `Oc1cccc(/C=C/c2cc(O)ccc2O)c1`, the outcome in the test with Brevibacillus brevis, with Bacillus subtilis and with Micrococcus luteus was Active. Moreover, the result in [1] was inactive. The same molecule had an IC50 in the test with NIH3T3 of 10.5 µM.
`Oc1cccc(/C=C/c2cc(O)c(F)c(O)c2)c1`: the result with Brevibacillus brevis, with Bacillus subtilis and in the test on Micrococcus luteus was Active. In addition, the result in test [1] was inactive. This molecule also registered an IC50 with NIH3T3 of more than 30 µM.

These data come from ChEMBL document CHEMBL1817619, “Synthesis and antimicrobial activity of (E) stilbene derivatives” (Bioorg Med Chem, 2011).
